Here are results for 27 variants from the RNAGym collection of RNA variant scans (doi:10.1101/gad.245936.114).

This sample holds only a part of the variants without activity.

B1: tRNA (parent)
chain: CUCUCGGUAGCCAAGUUGGUUUAAGGCGCAAGACUUUAAUUUAUCACUACGAAAUCUUGAGAUCGGGCGUUCGACUCGCCCCCGGGAGAUUUUUUCCUCGAGCAA

In this data set the parent is B1. Kind of data set: nonsense suppression (GFP-seq) (ratio to wild type); higher = more function; SUP4oc tRNA, yeast GFP reporter sort-seq. An outline of the steps:
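Yeast were grown in raffinose/galactose medium with 80 mg/L adenine, each strain bearing a genome-integrated ochre-suppressor tRNA variant from a ~3% random-mutation library, a galactose-driven GFP ochre reporter, and RFP. After sorting into GFP/RFP bins, every bin was sequenced on an Illumina platform at phred ≥30. The GFPSEQ value, a measure of nonsense suppression, is the weighted bin median GFP/RFP relative to the unmutated parent tRNA, using each variant's estimated cell share per bin as the weight. Only variants with ≥100 reads and ≥30 cells were included.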
On to UUCUCGGUAGCAAAGUUGGUUUAAGGCGCAAGACUUUAAUUUAUCACUACGAAAUCUUGAGAUCGGGCGUUCGACUCGCCCCCGGGAGAUUUUUUCCUCGAGCAA, for which the nonsense suppression was not above 0.026.

UUCUCGGUAGCGAAGUUGGUUUAAGGCGCAAGACUUUAAUUUAUCACUACGAAAUCUUGAGAUCGGGCGUUCGACUCGCCCCCGGGAGAUUUUUUCCUCGAGCAA: the nonsense suppression was 0.327. Under UUCUCGGUAGCCAAGUUGGUUUAAGGCGCAAGACUUUAAUUUAUCACUACGAAAUCUUGAGAUCGUGCGUUCGACUCGCCCCCGGAAGAUUUUUUCCUCGAGCAA stands not above 0.026; under GUCGCGGUAGCCAAGUUGGUUUAAGGCGCAAGACUUUAAUUUAUCACUACGAAAUCUUGAGAUCGGGCGUUCGACUCCCCCCCGGGAGAUUUUUUCCUCGAGCAA, not above 0.026; under GUCUCGGUAGCCAAGUUGGUUUAAGGCGCAAGACUUUAAUUUAUCACUACGAAACCUUGAGAUCGGGCGUUCGACUCGCCCCCGGGAGAUUUUUUCCUCGAGCAA, 0.0398.

Turning to UUCUCGGUGGCCAAGUUGGUUUAAGGCGCAAGACUUUAAUUUAUCACUACGAAAUCUUGAGAUCGGGCGUUCGACUCGCCCCCGGGAGAUUUUUUCCUCGAGCAA, the nonsense suppression came out at 0.0262. Under UUCUCGGUAGCCAAGUUGGUUUAAGACGCAAGACUUUAAUUUAUCACUACGAAAUCUUGAGAUCGGGCUUUCGACUCGUCCCCGGGAGAUUUUUUCCUCGAGCAA stands not above 0.026. Under UUAUCGGUAGCCAAGUUGGUUUAAGGCGAAAGACUUUAAUUUAUCACUACGAAAUCUUGAGAUCGGGCGUUCGACUCGCCCCCGGGAGAUUUUUUCCUCGAGCAA stands not above 0.026. Under GUCUCGGUAGCCAAGUUGGUUUAAAGCGCAAGACUUUAAUUUAUCACUACGAAAUCUUGAGAUCAGGCGUUCGACUCGCCCCGGGGAGAUUUUUUCCUCGAGCAA stands not above 0.026. Regarding UUCUCGCUAGCCAAGUUGGUUUAAGGCGCAAGACUUUAAUUUAUCACUACGAAAUCUUGAGAUCGGGCCUUCGACUCGCCCCCGCGAGAUUUUUUCCUCGAGCAA, the nonsense suppression is not above 0.026. Regarding UUCUCGGUAGCCAAGUUGGUUUGAGGCGUAAGACUUUAAUUUAUCACUACGAAAUCUUGAGAUGGGGCGUUCGACUCGCCCCCGGGAGAUUUUUUCCUCGAGCAA, the nonsense suppression is not above 0.026. Under GUCUCGGUAGCCAAGUUGGUUUAAGGCGCAAGACUUUAAUUUAUCACUACGAAAUCUUGAAAUCGGGCGUUCGACUCUCCCCCGGGCGAUUUUUUCCUCGAGCAA stands not above 0.026; under GUCUCGGUAGCCAAGUUGGUUUAAGGCGCAAGACUUUAAUUUAUCACUACGAAAUCUUGAAAUCGGGCGUUCGACCCGCCCCCGGGAGAUUUUUUCCUCGAGCAA, 0.0371; under UUCUCGGUAGCCAUGUUGGUUUAAGGCGCAAGACUUUAAUUUAUCACUACGAAAUCUUGAGAUCGGGCGUUCGACUCGCCCCCGGGAGAUUUUUUCCUCGAGCAA, not above 0.026.

For GUCUCGGGAGCCAAGUUGGUUUAAGGCGCAAGACUUUAAUUUAUCACUACGAAAUCUUGAGACCGGGCGUUCUACUCGCCCCCGGGAGAUUUUUUCCUCGAGCAA, the nonsense suppression is not above 0.026. Under UUCUCGGUAGCCAAGUUGGUUUAAGGCGCAAUACUUUAAUUUAUCACUACGAAAACUUGAGCUCGGCCGUUCGACUCGCCCCCGGGAGAUUUUUUCCUCGAGCAA stands not above 0.026; under UUCUCAGUAGCCAAGUUGGUUUAAGGCGCAAGACUUUAAUUUAUCACUACGAAAUCUUGAGAUGGGGCGUUCGACUCGCCCCCGGGAGAUUUUUUCCUCGAGCAA, not above 0.026. Under UUCUCGGUAGCCAAGUUGGUUUAAGGCGCAAGACUUUAAUUUAUCACUACGAAAUAUUGAGAUCGGGCGUUCGACCCGCCCCCGGGAGAUUUUUUCCUCGAGCAA stands not above 0.026. Take UUCUCCGUAUCCAAGUUGGUUUAAGGCGCAAGACUUUAAUUUAUCACUACGAAAUCUCGAGAUCGGGCGUUCGACUCGCCCCCGGGAGAUUUUUUCCUCGAGCAA: the nonsense suppression was not above 0.026. Under GUCUCGGCAGCCAAGUUGGUUUAAGGCGCAAGACUUUAAUUUAUCACUACGAAAGCUUGAGAUCGGGCCUUCGACUCGCCCCCGGGAGAUUUUUUCCUCGAGCAA stands not above 0.026. As for UUAUCGGAAGCCAAGUCGGUUUAAGGCGCAAGACUUUAAUUUAUCACUACGAAAUCUUGAGAUCGGGCGUUCGACUCGCCCCCGGGAGAUUUUUUCCUCGAGCAA, the nonsense suppression was not above 0.026.

UUCUCGGUAGCCAAGUUGGUUUAAGGCGCAAGAUUUUAAUUUAUCACUACGAAAUCUUGAGAUCGGGCGUUCGACUCGCCCCCGCGAGAUUUUUUCCUCGAGCAA: the nonsense suppression is not above 0.026. Under GUCUCGGUAGCCAAGUUGGUUUAAGGCGCAAGACUUUAAUUUAUCACUACGAAAUCUUGAGAUAGGGCGUUCGACUCGCCCCCGGGAGAUUUUUUCCUCGAGCAA stands not above 0.026. As to GUCUCGGUAGCCAAGUUGGGUUUAGGAGCAAGACUUUAAUUUAUCACUACGAAAUCUUGAGAUCGGGCGUUCGACACGCCCCCGGGAUAUUUUUUCCUCGAGCAA, the nonsense suppression is not above 0.026. Under GUCUCGGUAGCCAAGAUGGUUUAAGGCGCAAGACUUUAAUUUAUCACUACGAAAUCUUGAGAUCGGGCGUUCGACUCGCCCCCGGGAGAUUUUUUCCUCGAGCAA stands 0.777.

UUCUUGGUAGCCAAGUUGGUUCAAGGCGCAAGACUUUAAUUUAUCACUACGAAAUCUUGAGACCGGGCGUUCGACUCGCCCCCGGGAGAUUUUUUCCUCGAGCAA: the nonsense suppression is not above 0.026. Under UUCUCGGUAGCCAAGUUAGUUUAAGGCGCAAGACUUUAAUUUAUCACUACGAAAUCUUGAGAUCGGGCGUUCGACUCGCCCCCGGGAGAUUUUUUCCUCGAGCAA stands not above 0.026.
